Assay results from PMC12848671 (Chemical & Biomedical Imaging, 2025).
Read-outs that look alike come from different tables or passages of the source. Ends that are not written are not given here. * marks the point of attachment. 125I = [125I]*

Key:
K18-hACE2 mice = assay: 125I-based SPECT/CT in vivo distribution, K18-hACE2 mice; parameters: species or system mouse
How it was run: (§1)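 Male mice, 4 months old, n = 5 per strain, anaesthetised with isoflurane (1.5%–2% induction, 1%–1.5% maintenance). Each got 3.28 ± 0.42 MBq of the 125I-labelled test peptide via the lateral tail vein. SPECT (35 keV, MLEM, 28 min) at 1 and 6 h post-injection, followed by CT. Manual 3D ROIs gave uptake (counts/mm3) in heart, lungs, liver and GI tract.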

C57BL/6 mice = assay: 125I-based SPECT/CT in vivo distribution, wild-type mice; parameters: species or system mouse; conditions: WT C57BL/6 mice, i.v., by 6 h P.I.
How it was run: as §1

[1] = Radiochemical stability in 10% FBS; assay type: in vitro ADME; conditions: radio-TLC, mean ± SD
wild-type C57BL/6 mice = assay: 68Ga-DOTA-Omi-X PET/CT, wild-type mice; assay type: in vivo, mouse; conditions: 3.7 MBq i.v., PET 2 h P.I.
[2] = Radiochemical stability in 0.01 M PBS; assay type: physicochemical; conditions: radio-TLC, mean ± SD
HEK293-hACE2 cells [3] = assay type: cell-based, human; conditions: 2 × 10^6 cells/mL, 0.5 mL, γ-counter, mean ± SD, three repetitions
[4] = Chemical stability by analytical HPLC; assay type: physicochemical; conditions: 1 mg/mL, 37 °C, 24 h
How it was run: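 For acid stability, test peptide at 1 mg/mL in diluted HCl (pH 2), held at 37 °C for up to 24 h. Purity by analytical HPLC on a C18 column: A = acetonitrile/0.1% TFA, B = water/0.1% TFA, 65-40-0% B over 0-20-20.1 min, 1 mL/min, room temperature.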

HEK293-hACE2 cells [5] = conditions: even at a concentration of 36.27 μM; 36 h
HEK293-hACE2 cells [6] = conditions: 36 h

Q: With “^125I-Omi-X: 125I-labeled Omi-X for SPECT imaging (HQPY(125I)RVVVLSFELLH)” as the compound, how does the clearance from circulation (K18-hACE2 mice; i.v. tail vein, SPECT/CT 1 h P.I.) read?
A: rapidly cleared from circulation

Q: What about the “excretion of unbound tracer” value (K18-hACE2 mice; i.v., SPECT/CT) of the same compound?
A: primarily excreted through the urinary system

Q: And the organ accumulation (K18-hACE2 mice; i.v., SPECT/CT 1 h P.I.)?
A: notably accumulated in the organs highly expressing ACE2, including the lung, heart, liver, and spleen

Q: And the “uptake in RAAS-related organs” value (C57BL/6 mice)?
A: greatly reduced

Q: What does the source list for `CC(C)C[C@H](NC(=O)[C@H](CC(C)C)NC(=O)[C@H](CCC(=O)O)NC(=O)[C@H](Cc1ccccc1)NC(=O)[C@H](CO)NC(=O)[C@H](CC(C)C)NC(=O)[C@@H](NC(=O)[C@@H](NC(=O)[C@@H](NC(=O)[C@H](CCCNC(=N)N)NC(=O)[C@H](Cc1ccc(O)cc1)NC(=O)[C@@H]1CCCN1C(=O)[C@H](CCC(N)=O)NC(=O)[C@H](Cc1c[nH]cn1)NC(=O)CN1CCN(CC(=O)O)CCN(CC(=O)O)CCN(CC(=O)O)CC1)C(C)C)C(C)C)C(C)C)C(=O)N[C@@H](Cc1c[nH]cn1)C(=O)O` [^68Ga-DOTA-Omi-X, metal not drawn]?
A: radiochemical stability (4 h) in 10% FBS [1]: 94.10 ± 1.55%; ACE2-specific targeting (wild-type C57BL/6 mice): did not appear to show significant ACE2-specific targeting; radiochemical stability (4 h) in 0.01 M PBS [2]: 96.10 ± 0.75%

Q: With TVCGPKKSTNLVKNK [Omi-B] as the compound, how does the “radioactive uptake rate in HEK293-hACE2 cells (ACE2-binding rate)” value (HEK293-hACE2 cells [3]) read?
A: 15.04% ± 2.98%

Q: What does the source list for `CC(C)C[C@H](NC(=O)[C@H](CC(C)C)NC(=O)[C@H](CCC(=O)O)NC(=O)[C@H](Cc1ccccc1)NC(=O)[C@H](CO)NC(=O)[C@H](CC(C)C)NC(=O)[C@@H](NC(=O)[C@@H](NC(=O)[C@@H](NC(=O)[C@H](CCCNC(=N)N)NC(=O)[C@H](Cc1ccc(O)cc1)NC(=O)[C@@H]1CCCN1C(=O)[C@H](CCC(N)=O)NC(=O)[C@@H](N)Cc1c[nH]cn1)C(C)C)C(C)C)C(C)C)C(=O)N[C@@H](Cc1c[nH]cn1)C(=O)O` [Omi-X]?
A: chemical stability of the peptide sequence ([4]; diluted HCl (pH = 2), analytical HPLC C18): chemically stable; chemical stability of the peptide sequence ([4]; weakly acidic environment: diluted HCl (pH = 2), analytical HPLC): > 95%; effect on cell cycle distribution (HEK293-hACE2 cells [5]): no significant effect; cell-division rate (CFDA SE) (HEK293-hACE2 cells [6]; 54.410 μM (100 μg/mL)): slightly inhibited; cell-division rate (CFDA SE) (HEK293-hACE2 cells [6]; low-dose 0.544 μM (1 μg/mL)): no significant difference; cell-division rate (CFDA SE) (HEK293-hACE2 cells [6]; medium-dose 5.441 μM (10 μg/mL)): no significant difference
